IC50 data for ten compounds are collected here from ChEMBL document CHEMBL1781939, “Triterpene and sterol derivatives from the roots of Breynia fruticosa” (J Nat Prod, 2011).

Format in all cases: functional, cell-based
One assay has as its system SMMC-7721. Nature of the assay: Cytotoxicity against human SMMC7721 cells after 48 hrs by MTT assay. The note with it: SMMC-7721, 48 h. In short, it runs like this: (§1)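 Cells grown in DMEM with 10% FBS, 5% CO2, 37 °C. Adherent lines plated and left to attach 12 h before dosing; suspension HL-60 plated immediately before dosing; starting density 1 × 10^5 cells/mL. Treated with 0.064, 0.32, 1.6, 8 and 40 μM in triplicate for 48 h; cisplatin as positive control. Viability by MTT; IC50 by Reed–Muench method.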
(Tetrazolium assays rely on reduction of a dye to a coloured formazan, in cell work by metabolically active cells.)

For a further assay, the system named is MCF7. Kind of assay: Cytotoxicity against human MCF7 cells after 48 hrs by MTT assay. The note with it: MCF7, 48 h. In short, it runs like this:
as §1

For the next assay, the system named is SW480. Nature of the assay: Cytotoxicity against human SW480 cells after 48 hrs by MTT assay. The note with it: SW480, 48 h. Summed up: as §1
In a further assay the test system is HL-60. Kind of assay: Cytotoxicity against human HL60 cells after 48 hrs by MTT assay. To be noted: HL-60, 48 h. In short, it runs like this: as §1
The next assay relates to A549. Kind of assay: Cytotoxicity against human A549 cells after 48 hrs by MTT assay. The note with it: A549, 48 h. In short, it runs like this: as §1

On to `C=C(C)[C@@H]1CC[C@]2(C(=O)O)CC[C@]34C(=O)O[C@]5(CC[C@@H]3[C@@H]12)[C@@]4(C)CC[C@]12O[C@]51[C@@H](C)CC2(C)C` [BREYNCEANOTHANOLIC ACID], for which the IC50 in the assay on SMMC-7721 is 14.3 µM; in the assay with MCF7, 12.7 µM; with SW480, 20 µM; in the assay with HL-60, 10.2 µM; with A549, 14.5 µM.
The matching figures for `C=C(C)[C@@H]1CC[C@]2(C(=O)O)CC[C@]3(C)[C@H](CC[C@@H]4[C@@]5(C)[C@H](C(=O)O)[C@H](O)C(C)(C)[C@@H]5CC[C@]43C)[C@@H]12` [EPICEANOTHIC ACID]: greater than 40 µM, greater than 40 µM, greater than 40 µM, greater than 40 µM and greater than 40 µM.
The matching figures for `C=C(CC[C@@H](CO)[C@H]1CC[C@H]2C3=CC[C@H]4[C@H](C)[C@@H](O)[C@H](O)C[C@]4(C)[C@H]3CC[C@]12C)C(C)C` [FRUTICOSIDE A]: 18.5 µM, 15.4 µM, 18.4 µM, 3 µM and 15.7 µM.
As to `C=C(CC[C@@H](C(=O)O)[C@H]1CC[C@H]2C3=CC[C@H]4[C@H](C)[C@@H](O)[C@H](O)C[C@]4(C)[C@H]3CC[C@]12C)C(C)C` [FRUTICOSIDE B], the IC50 in the assay on SMMC-7721, in the assay with MCF7, in the assay on SW480, in the assay with HL-60 and in the assay with A549 was greater than 40 µM in each case.
With `C=C(CC[C@@H](C(=O)O)[C@H]1CC[C@H]2C3=CC[C@H]4[C@H](C)[C@@H](O[C@@H]5O[C@@H](C)[C@H](O)[C@@H](O)[C@@H]5O)[C@H](O)C[C@]4(C)[C@H]3CC[C@]12C)C(C)C` [FRUTICOSIDE C], the IC50 in the assay with SMMC-7721, in the assay on MCF7, with SW480, with HL-60 and with A549 was greater than 40 µM each time.
`C=C(CC[C@@H](C(=O)O)[C@H]1CC[C@H]2C3=CC[C@H]4[C@H](C)[C@@H](O[C@@H]5O[C@@H](C)[C@H](O)[C@@H](O)[C@@H]5O)[C@H](OC(C)=O)C[C@]4(C)[C@H]3CC[C@]12C)C(C)C` [FRUTICOSIDE D]: the IC50 with SMMC-7721, in the assay on MCF7, in the assay on SW480, in the assay with HL-60 and with A549 was greater than 40 µM each time.
For the compound `C=C(CC[C@@H](C(=O)O)[C@H]1CC[C@H]2C3=CC[C@H]4[C@H](C)[C@@H](O[C@@H]5O[C@@H](C)[C@H](O)[C@@H](O)[C@H]5O)[C@H](OC(C)=O)C[C@]4(C)[C@H]3CC[C@]12C)C(C)C` [FRUTICOSIDE E], the IC50 with SMMC-7721, with MCF7, in the assay on SW480, in the assay with HL-60 and with A549 was greater than 40 µM in each case.
Regarding `C=C(CC[C@@H](C(=O)S)[C@H]1CC[C@H]2C3=CC[C@H]4[C@H](C)[C@@H](O[C@@H]5O[C@@H](C)[C@H](O)[C@@H](O)[C@@H]5O)[C@H](OC(C)=O)C[C@]4(C)[C@H]3CC[C@]12C)C(C)C` [FRUTICOSIDE F], the 50% inhibitory concentration (IC50) in the assay with SMMC-7721, with MCF7, in the assay on SW480, in the assay with HL-60 and in the assay with A549 was greater than 40 µM throughout.
As for `C/C=C(/CC[C@@H](C(=O)S)[C@H]1CC[C@H]2C3=CC[C@H]4[C@H](C)[C@@H](O[C@@H]5O[C@@H](C)[C@H](O)[C@@H](O)[C@@H]5O)CC[C@]4(C)[C@H]3CC[C@]12C)C(C)C` [FRUTICOSIDE G], the IC50 in the assay with SMMC-7721, in the assay with MCF7, in the assay with SW480, in the assay on HL-60 and in the assay with A549 was greater than 40 µM each time.
With `C=C(C)[C@@H]1CC[C@]2(C(=O)O)CC[C@]3(C)[C@H](CC[C@@H]4[C@@]5(C)[C@H](C=O)[C@H](O)C(C)(C)[C@@H]5CC[C@]43C)[C@@H]12` [ZIZYBERANALIC ACID], the IC50 with SMMC-7721, in the assay with MCF7, with SW480, in the assay with HL-60 and in the assay with A549 was greater than 40 µM throughout.

The IC50 is the concentration at which inhibition is half-maximal. High values mean lower potency, low ones higher potency.
